Data reported in ChEMBL document CHEMBL4402525, “Potential Tools for Eradicating HIV Reservoirs in the Brain: Development of Trojan Horse Prodrugs for the Inhibition of P-Glycoprotein with Anti-HIV-1 Activity” (J Med Chem, 2020).
Calls of active or inactive are those of the source. The calls are words filed in the database; no cut-off is given here.

What was measured:
[1] = Produrg conversion in pH 7.4 PBS/30% methanol assessed as GSH-mediated nelfinavir formation by measuring half life at 4 uM in presence of 10 mM GSH by UPLC-MS analysis; type: ADME; settings: pH 7.4, 4 µM
Procedure, shortened: (§1)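 Heterodimer at 4 μM was incubated at 37 °C with 250 mM DTT or 10 mM GSH. The solvent was degassed 30% methanol/PBS (pH ~ 7.4) containing 5 μM quinine as internal standard. Reductant-triggered release of the monomeric drugs was followed over time and given as t1/2.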

[2] = system: Human immunodeficiency virus 1; test: Antiviral activity against HIV1 LAI infected in human 12D7 cells overexpressing p-gp assessed as reduction in P24 level at 0.08 to 1.25 uM incubated for 3 days followed by replacement of fresh medium containing compound and measured after 3 days by ELISA; type: functional, organism-based; settings: M:B_Lai
Procedure, shortened: (§2)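 12D7 CD4+ T cells in log phase, resuspended at 1 million/mL, infected 4 h with 500 TCID50 HIV-1 LAI, washed three times, plated at 75 000 cells/mL; compound added at 0.05% DMSO in RPMI 1640 with 10% FBS, L-glutamine and penicillin/streptomycin; medium with same compound level renewed day 3; day-6 supernatant p24 (gag) quantified by ELISA; duplicate runs.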

[3] = Produrg conversion in pH 7.4 PBS/30% methanol assessed as DTT-mediated abacavir formation by measuring half life at 4 uM in presence of 250 mM DTT by UPLC-MS analysis; type: ADME; settings: buffer, pH 7.4, 4 µM; procedure, shortened: as §1
[4] = Produrg conversion in pH 7.4 PBS/30% methanol assessed as DTT-mediated nelfinavir formation by measuring half life at 4 uM in presence of 250 mM DTT by UPLC-MS analysis; type: ADME; settings: buffer, pH 7.4, 4 µM; procedure, shortened: as §1
[5] = Stability of compound in PBS after 1 week by UPLC-MS analysis; type: physicochemical; settings: read-out: Stability
[6] = Produrg conversion in pH 7.4 PBS/30% methanol assessed as GSH-mediated abacavir formation by measuring half life at 4 uM in presence of 10 mM GSH by UPLC-MS analysis; type: ADME; settings: pH 7.4, 4 µM; procedure, shortened: as §1
[7] = Stability of compound in RPMI medium at 100 uM after 1 week by UPLC-MS analysis; type: physicochemical; settings: read-out: Stability
Procedure, shortened: (§3)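 Heterodimer at 100 μM was held at 37 °C in 12D7 cell medium with 1% DMSO. The medium was RPMI 1640 with penicillin/streptomycin, 5 mM L-glutamine and 10% FBS. Every 24 h an aliquot was quenched 1:1 with ice-cold acetonitrile containing 1.0 mM 4-methoxybenzyl alcohol, then centrifuged. Supernatant was run on C8 RP-HPLC (0.05% TFA, 15–75% acetonitrile over 30 min, UV 254 nm), in duplicate.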

[8] = system: Human immunodeficiency virus 1; test: Antiviral activity against HIV1 LAI infected in human 12D7 cells overexpressing p-gp assessed as reduction in P24 level at 1:1 ratio of test compound to abacavir incubated for 3 days followed by followed by replacement of fresh medium containing compound and measured after 3 days by ELISA; type: functional, organism-based; settings: M:B_Lai; procedure, shortened: as §2
[9] = Stability of compound in PBS after 3 days by UPLC-MS analysis; type: physicochemical; settings: read-out: Stability
[10] = Stability of compound in RPMI medium at 100 uM after 3 days by UPLC-MS analysis; type: physicochemical; settings: read-out: Stability; procedure, shortened: as §3
[11] = Produrg conversion in pH 7.4 PBS/30% methanol assessed as GSH-mediated darunavir formation by measuring half life at 4 uM in presence of 10 mM GSH by UPLC-MS analysis; type: ADME; settings: pH 7.4, 4 µM; procedure, shortened: as §1
[12] = Produrg conversion in pH 7.4 PBS/30% methanol assessed as DTT-mediated darunavir formation by measuring half life at 4 uM in presence of 250 mM DTT by UPLC-MS analysis; type: ADME; settings: buffer, pH 7.4, 4 µM; procedure, shortened: as §1
P-gp (ABCB1) [13] = target: T1, P-gp (ABCB1) (Homo sapiens, UniProt P08183); test: Inhibition of P-gp in human 12D7-MDR cells up to 500 uM using calcein-AM as substrate after 30 mins by flow cytometric analysis relative to control; settings: probe calcein-AM
T1 sequence (P08183 whole entry): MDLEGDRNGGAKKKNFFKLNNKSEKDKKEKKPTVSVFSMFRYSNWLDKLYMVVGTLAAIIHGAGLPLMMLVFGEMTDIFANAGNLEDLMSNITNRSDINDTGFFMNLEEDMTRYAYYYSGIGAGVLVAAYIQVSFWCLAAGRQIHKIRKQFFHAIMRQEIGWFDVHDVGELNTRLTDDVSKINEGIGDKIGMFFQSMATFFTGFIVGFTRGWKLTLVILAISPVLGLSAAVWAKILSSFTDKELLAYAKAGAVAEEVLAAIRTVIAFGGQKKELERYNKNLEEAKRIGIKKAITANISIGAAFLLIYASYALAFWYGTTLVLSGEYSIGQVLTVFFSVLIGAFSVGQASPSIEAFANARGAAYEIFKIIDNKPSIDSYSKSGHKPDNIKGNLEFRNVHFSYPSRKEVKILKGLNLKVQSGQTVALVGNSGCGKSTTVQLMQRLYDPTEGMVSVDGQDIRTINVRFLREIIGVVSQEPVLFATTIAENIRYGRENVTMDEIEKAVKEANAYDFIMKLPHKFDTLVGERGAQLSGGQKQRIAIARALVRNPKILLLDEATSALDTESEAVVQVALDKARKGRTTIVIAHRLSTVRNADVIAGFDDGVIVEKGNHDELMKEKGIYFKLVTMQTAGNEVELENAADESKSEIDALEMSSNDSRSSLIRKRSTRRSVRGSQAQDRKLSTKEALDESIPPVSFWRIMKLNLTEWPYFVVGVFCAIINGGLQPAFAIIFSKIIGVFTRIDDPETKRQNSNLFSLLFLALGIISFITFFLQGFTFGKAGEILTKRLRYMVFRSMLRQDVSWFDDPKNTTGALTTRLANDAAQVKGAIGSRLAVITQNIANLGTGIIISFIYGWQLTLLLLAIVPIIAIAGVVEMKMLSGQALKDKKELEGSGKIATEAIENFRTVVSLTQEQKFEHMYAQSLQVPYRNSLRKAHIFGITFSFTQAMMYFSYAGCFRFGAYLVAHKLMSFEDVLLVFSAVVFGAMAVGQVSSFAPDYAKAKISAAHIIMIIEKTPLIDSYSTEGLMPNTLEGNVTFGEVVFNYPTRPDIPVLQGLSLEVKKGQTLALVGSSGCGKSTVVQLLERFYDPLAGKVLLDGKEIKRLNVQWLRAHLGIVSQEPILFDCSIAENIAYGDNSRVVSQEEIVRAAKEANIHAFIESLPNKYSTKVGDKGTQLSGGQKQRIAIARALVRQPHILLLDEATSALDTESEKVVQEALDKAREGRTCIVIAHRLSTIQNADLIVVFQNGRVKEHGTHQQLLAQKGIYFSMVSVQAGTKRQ

P-gp (ABCB1) [14] = target: T1, P-gp (ABCB1); test: Inhibition of P-gp in human 12D7-MDR cells up to 500 uM using NBD-Aba as substrate after 30 mins by flow cytometric analysis relative to control; settings: probe NBD-Aba

Structure (SMILES) | Activity [2] | t1/2 [3] | t1/2 [6] | Activity [8] | further results
Cc1c(OC(=O)CCCSSCCCC(=O)OC[C@@H]2C=C[C@H](n3cnc4c(NC5CC5)nc(N)nc43)C2)cccc1C(=O)N[C@@H](CSc1ccccc1)[C@H](O)CN1C[C@H]2CCCC[C@H]2C[C@H]1C(=O)NC(C)(C)C | Active | 31.8 h | 29.4 h | – | t1/2 [1]: 10.3 h; t1/2 [4]: 1.2 h; remaining at 168 h [5]: > 95%; remaining at 168 h, 100 µM [7]: > 95%
Cc1c(O)cccc1C(=O)N[C@@H](CSc1ccccc1)[C@H](O)CN1C[C@H]2CCCC[C@H]2C[C@H]1C(=O)NC(C)(C)C | Active | – | – | Active | –
CC(C)CN(C[C@@H](OC(=O)CCCSSCCCC(=O)OC[C@@H]1C=C[C@H](n2cnc3c(NC4CC4)nc(N)nc32)C1)[C@H](Cc1ccccc1)NC(=O)O[C@H]1CO[C@H]2OCC[C@H]21)S(=O)(=O)c1ccc(N)cc1 | Active | 34.5 h | 21.6 h | – | remaining at 72 h [9]: > 95%; remaining at 72 h, 100 µM [10]: > 95%; t1/2 [11]: 36.3 h; t1/2 [12]: 21.3 h
Nc1nc(NC2CC2)c2ncn([C@H]3C=C[C@@H](CO)C3)c2n1 [ABACAVIR] | Active | – | – | – | inhibition at 0.5 h (P-gp (ABCB1) [13]): < 10%; inhibition at 0.5 h (P-gp (ABCB1) [14]): < 10%
CC(C)CN(C[C@@H](O)[C@H](Cc1ccccc1)NC(=O)O[C@H]1CO[C@H]2OCC[C@H]21)S(=O)(=O)c1ccc(N)cc1 | Active | – | – | Active | –
